Experimental data of several laboratories.
Lines come from different studies, so protocols differ.
Cell line: OVCAR-5
Effect on: cell growth or viability

SMILES	technique	time	measurement	result
Cc1cc(C)n(C(=S)[S][Au][PH](CCCCCC[PH]([Au][S]C(=S)n2nc(C)cc2C)(c2ccccc2)c2ccccc2)(c2ccccc2)c2ccccc2)n1	–	–	GI50	1210 nM
CC[C@@H]1C=CC(=O)O[C@@H]1C[C@@H](O)[C@H](C)[C@H](O)[C@@H](C)Cc1ccc(F)cc1	MTT	48 h	GI50	16.5 nM
CCN1CCN(Cc2ccc(Nc3ncc(F)c(-c4cc(F)c5nc(C)n(C(C)C)c5c4)n3)nc2)CC1	CCK-8	–	IC50	2500 nM
CC[C@@H]1C=CC(=O)O[C@@H]1C[C@@H](O)[C@H](C)[C@H](OC)[C@@H](C)Cc1ccc(F)cc1	MTT	48 h	GI50	75.3 nM
COc1ccc(-c2ccc(-c3ccc(C(=N)N)nc3)s2)cc1	SRB	–	GI50	1670 nM
COc1ccc(C(=O)/C=C/c2cccc(Cl)c2)cc1S(N)(=O)=O	SRB	48 h	GI50	1900 nM
COc1cccc(Oc2ccccc2NC(=O)CNC(=O)c2cccc3ccccc23)c1	SRB	48 h	GI50	1120 nM
COc1ccccc1/C=C/C(=O)c1ccc(OC)c(S(N)(=O)=O)c1	SRB	48 h	GI50	2200 nM
COc1cc(-c2ccc(-c3ccc(C(=N)N)nc3)s2)cc(OC)c1OC	SRB	–	GI50	2100 nM
S=C([S][Au-][P+](CCCCCC[P+]([Au-][S]C(=S)n1cccn1)(c1ccccc1)c1ccccc1)(c1ccccc1)c1ccccc1)n1cccn1	–	–	GI50	3630 nM
C/C=C/C[C@H](C)[C@@H](OC)[C@@H](C)[C@H](O)C[C@H]1OC(=O)C=C[C@H]1CC	MTT	48 h	GI50	21.9 nM
